Assay outcomes (PubChem BioAssay)
This is a sample that favours compounds with a hit; in the whole collection about 1.1% have one here.
FXIa inh 1536 – inhibitors of human coagulation factor XIa | P03951 | purified FXIa, Boc-Glu-Ala-Arg-AMC fluorogenic substrate | inhibition, % at 5 µM | hit rate 0.14% among 220,000 | AID 798;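 active means inhibition of at least 40%; inactive means inhibition below 40%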;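 further: fluorescence of freed AMC excited at 355 nm; 0% = enzyme without compound and 100% = no enzyme blank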
Target sequence (P03951 19-387 limits assumed): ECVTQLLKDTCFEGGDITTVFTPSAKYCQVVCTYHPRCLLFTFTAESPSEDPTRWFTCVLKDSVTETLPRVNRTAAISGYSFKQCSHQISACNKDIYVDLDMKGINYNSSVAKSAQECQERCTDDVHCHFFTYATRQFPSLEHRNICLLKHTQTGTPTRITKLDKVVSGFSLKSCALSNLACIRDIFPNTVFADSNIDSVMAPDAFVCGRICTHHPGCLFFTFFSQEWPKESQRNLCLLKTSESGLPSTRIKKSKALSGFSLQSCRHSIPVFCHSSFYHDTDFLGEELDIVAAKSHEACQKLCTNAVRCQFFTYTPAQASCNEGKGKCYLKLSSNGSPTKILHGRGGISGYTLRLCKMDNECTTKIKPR
Target sequence (P03951 388-625 limits assumed): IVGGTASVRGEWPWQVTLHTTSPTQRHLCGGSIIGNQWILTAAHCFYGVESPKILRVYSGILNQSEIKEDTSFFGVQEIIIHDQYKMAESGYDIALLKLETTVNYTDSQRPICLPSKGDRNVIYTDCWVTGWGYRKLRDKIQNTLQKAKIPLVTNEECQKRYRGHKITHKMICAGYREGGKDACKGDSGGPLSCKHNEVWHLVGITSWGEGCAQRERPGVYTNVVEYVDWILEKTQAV
Thrombin inh – blocks human thrombin protease activity; P00734; alpha-thrombin, Boc-VPR-AMC fluorogenic substrate cleavage; inhibition, % at 5 µM; hit rate 0.26% among 220,000; AID 1046;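 active means inhibition at or above 40%; inactive means inhibition below 40%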;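 further: 0% = enzyme with no compound and 100% = wells without enzyme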
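Test system: human alpha-thrombin protein / Dosing: one concentration per compound, 5 µM, with 0.2% DMSO / Medium: pH 7.5 Tris-saline with Tween 20 / Benchmarks: no-compound enzyme wells and no-enzyme blanks / Read-out basis: percent inhibition of thrombin substrate cleavage / Timing: reaction at room temperature / Measured by: fluorescence, ex 355 nm, em 460 nm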
FXIIa inh 1536 – inhibitors of human coagulation factor XIIa; P00748; hit rate 0.3% among 220,000; inhibition, % at 5 µM; purified FXIIa, Boc-QGR-AMC fluorogenic substrate, 2 h; AID 800; in the data active means inhibition above about 40%;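 further: 0% = enzyme with no compound and 100% = blank without enzyme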
KLK5 inh – kallikrein 5 (human) inhibition; recombinant hK5, fluorogenic AMC substrate cleavage; inhibition, % at 5 µM; hit rate 0.59% among 210,000; AID 873;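 active means inhibition of 40% or more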;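 further: 0% = enzyme controls without compound and 100% = no-enzyme blanks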
Furin inhibitor – human furin inhibition; inhibition, % at 20 µM or 30 µM; hit rate 0.061% among 220,000; P09958; purified furin, fluorogenic substrate cleavage; in the data active means inhibition above about 25%
Active calls of the source: *; . = no result given.

SMILES | FXIa inh 1536 | Thrombin inh | FXIIa inh 1536 | KLK5 inh | Furin inhibitor
COc1ccc(/C=N/NC(=O)c2ccc3nc[nH]c3c2)cc1 | -3 | -8 | -3 | -3 | -11
COc1cccc(NC(=O)Nc2cccnc2)c1 | 11 | 8 | 40* | 71* | -5
Cc1nnc2c(-c3ccccc3)nc3ccccc3n12 | 3 | 45* | 13 | -11 | -12
COc1ccccc1-c1nnc(NC(=O)C(C)SC2=NCCS2)s1 (stereo unspecified) | 4 | 15 | 6 | 53* | -24
CSc1nc(-c2ccccc2)nc(N)c1C(C)=O | 8 | 16 | 7 | 45* | -11
C=C(C)C(=O)Nc1cccc(C2=NOC3(C2)C[C@H](C(N)=O)N(C(=O)CC)C3)c1 (stereo partly specified) | 36 | 17 | 55* | 28 | -3
Cc1ccc(C(C)C)c(OCc2nc(-c3nonc3N)no2)c1 | -1 | 10 | 22 | 54* | -14
CC1(C)CC(=O)C([N+](=O)[O-])=C(NCCCO)C1 | 3 | -4 | 10 | -5 | -2
CCOC(=O)CON1C(=O)C(=O)N(OCC(=O)OCC)C2CCCCC21 (stereo unspecified) | -1 | -7 | 11 | 4 | -28
Cc1cc(C)c2[nH]c(=O)c(CN(Cc3nnnn3C3CCCC3)C3CCCCC3)cc2c1 | -2 | 3 | -5 | 42* | -30
COc1cccc(C2=NOC(C(=O)Nc3c(C)n(C)n(-c4ccccc4)c3=O)C2)c1 (stereo unspecified) | -1 | -11 | -1 | -1 | -14
Cc1cccc(NC(=O)CC2SC(=O)N(c3ccccc3)C2=O)c1 (stereo unspecified) | -3 | 1 | 7 | 7 | -22
CCN(CC)CCCNC(=O)c1ccc2c(Cl)c3c(nc2c1)CCCC3 | -5 | 11 | 7 | -3 | -22
CC(C)(C)OC(=O)N[C@@H](Cc1ccccc1)c1nnc(S(=O)(=O)Cc2ccccc2)o1 | 20 | 14 | 26 | -6 | -23
CCOc1ccc(/C=N/n2cnnc2)cc1 | -15 | -10 | -5 | -31 | -22
CCOC(=O)CN(C(=O)c1ccccc1[N+](=O)[O-])C(C)(C)C | 1 | -10 | 5 | -8 | -20
COc1cc2ccccc2cc1C(=O)NC(=S)Nc1cc(C(=O)O)ccc1C | -1 | -15 | 99* | -4 | -11
CCNC(=O)NC(=O)COC(=O)CCCSc1nc2ccccc2s1 | -4 | -4 | 4 | -11 | -21
COC(=O)c1sccc1NC(=O)CC1C(=O)NCCN1C(=O)Nc1ccc(C(F)(F)F)cc1 (stereo unspecified) | 1 | -2 | 4 | 3 | -15
CCN(CC)CCOc1ccccc1C(C)=O | -6 | 0 | 8 | 9 | -16
COc1ccccc1CNC(=O)c1cn(C)c2ccc(S(=O)(=O)N3CCCC3)cc2c1=O | -4 | 45* | 6 | -6 | -23
O=C(/C=C(/c1ccc(Cl)cc1)n1cncn1)c1ccccc1 | 25 | 1 | 13 | 11 | -27
CNC(=S)N/N=C/C1=CCC2CC1C2(C)C (stereo unspecified) | 4 | 2 | 13 | -5 | -37
COc1ccc2nc(NC(=O)C3COc4ccccc4O3)sc2c1 (stereo unspecified) | 0 | -6 | 11 | -8 | -18
O=C1CC(N2CCC(c3nc4ccccc4o3)CC2)C(=O)N1Cc1cccs1 (stereo unspecified) | 7 | 2 | 16 | 13 | 27*
SMILES | FXIa inh 1536 | Thrombin inh | FXIIa inh 1536 | KLK5 inh | Furin inhibitor
CS(=O)(=O)N1CCC(C(=O)NCc2ccc(Cl)cc2Cl)CC1 | -11 | -2 | 5 | -1 | -15
COc1ccc(S(=O)(=O)N2CCCC2C(=O)NCc2cccs2)cc1 (stereo unspecified) | 12 | 18 | -2 | 48* | -4
NS(=O)(=O)c1ccc(NNC(=O)c2sccc2Cl)cc1 | 22 | 30 | 41* | 29 | -4
CSc1nc(Sc2ccc(Cl)cc2)c2ccccc2n1 | 11 | 20 | 15 | 62* | -21
COc1cc(/C=N/n2cnnc2)ccc1OC(=O)c1cccnc1 | 19 | -5 | 42* | -2 | -15
CC1=NN(C(C#N)c2ccc([N+](=O)[O-])cc2)C(C)(C)C1 (stereo unspecified) | 50* | 22 | 28 | 57* | -4
O=c1cc(CSc2nnc(NC3CCCCC3)s2)nc2sccn12 | -1 | -9 | 2 | -5 | -24
CC(=O)n1nc(-c2cccc(C)c2)nc1SCC(=O)Nc1ccccc1 | -1 | 77* | 13 | -6 | -20
COc1ccccc1CC(=O)NCc1csc(-c2cccs2)n1 | 47* | 11 | 45* | 9 | -3
CCCCOc1ccc(-c2ncc([N+](=O)[O-])cn2)cc1 | 1 | 0 | 8 | 3 | -20
O=C(Nc1cccc(F)c1)C1CC(=O)N(c2ccc(Cl)cc2)C1 (stereo unspecified) | 1 | 1 | 14 | 2 | -14
O=C(O)C1CCCN1S(=O)(=O)c1cccc2nsnc12 (stereo unspecified) | -6 | -12 | -4 | -7 | -5
CNC(=O)COC(=O)c1cc(-c2ccco2)nc2ccccc12 | 32 | 16 | 51* | 28 | 2
CCc1ccc(NC(=O)c2ccc3ncsc3c2)cc1 | -1 | 2 | 19 | 40* | -21
O=C(COC(=O)c1ccc(Br)o1)NCCc1ccccc1 | 5 | -1 | 10 | 1 | -32
COc1ccc(-c2ccc(-c3noc(-c4ccccc4C)n3)c(OC)n2)cc1 | -7 | -7 | 3 | -8 | -13
CCn1cc(C(=O)NCCc2ccccc2)c(=O)c2cc(S(=O)(=O)N3CCCC3)ccc21 | -2 | 31 | 4 | -4 | -11
NC(=O)NOCc1ccccc1 | 45* | 12 | 28 | 23 | -5
Cc1ccc(Nc2nc(N/N=C\c3ccc4c(c3)OCO4)nc(N3CCOCC3)n2)cc1 | -1 | -6 | 7 | 15 | -22
Cc1cc(-c2ccco2)n(CC(=O)O)n1 | -4 | -1 | -3 | 115* | -16
Cc1cc(Oc2ccc(-c3nnc(-c4ccccc4)o3)cc2[N+](=O)[O-])ccc1Cl | 20 | 18 | 25 | 43* | -6
COc1ccc(C(C(=O)NC(C)(C)C)N(C(=O)Cn2nnc3ccccc32)c2cccc(C(C)=O)c2)cc1O (stereo unspecified) | -1 | -1 | 9 | -2 | -25
CC(=O)OCC1(C)CN(c2ccccc2)N(C(=O)c2ccc(C(C)(C)C)cc2)C1=O (stereo unspecified) | -5 | 43* | 1 | -1 | -13
COC(=O)c1c(C)nn(-c2ccccc2)c1-n1cccc1 | 14 | 41* | 33 | 33 | -8
CCCCC(=O)Nc1cc(C(=O)NCCc2ccccc2)ccc1Cl | 3 | 18 | 19 | 63* | -12
Cc1nc2c3ccccc3nc(NNC(=O)CCC(=O)NC(C)C)n2n1 | 7 | 0 | 8 | -15 | -18
O=C(/C=C/c1ccccc1)N1CCC[C@H]1CO | 3 | 1 | 10 | -4 | -26
COc1cccc(-n2c(SCC(=O)Nc3ccc4c(c3)CCC4)nc3ccccc3c2=O)c1 | -1 | 54* | 12 | 45* | -10
